In ChEMBL document CHEMBL1141084, “Analogues of thiolactomycin as potential antimalarial agents” (J Med Chem, 2005):

Key:
Plasmodium falciparum = experiment: In vitro inhibitory concentration against chloroquine-resistant, pyrimethamine-resistant Plasmodium falciparum K1; assay type: functional, organism-based
[1] = system: Trypanosoma brucei rhodesiense; experiment: Inhibitory concentration against Trypanosoma brucei rhodesiense STIB 900 upon incubation at 37 degrees C in 5% CO2 for 72 hours; assay type: functional, organism-based
[2] = target: T1, Beta-ketoacyl-ACP-synthase III (Plasmodium falciparum) (UniProt O77078); experiment: Percent inhibition of Plasmodium falciparum beta-Ketoacyl-acyl carrier protein synthase III activity (MBP-pfKASIII) expressed in E. coli cells using [1-14C]acetyl-CoA as radioligand upon incubation at 37 degrees C for 15 minutes with compound dissolved in 2% DMSO at 100 uM
T1 sequence (whole entry): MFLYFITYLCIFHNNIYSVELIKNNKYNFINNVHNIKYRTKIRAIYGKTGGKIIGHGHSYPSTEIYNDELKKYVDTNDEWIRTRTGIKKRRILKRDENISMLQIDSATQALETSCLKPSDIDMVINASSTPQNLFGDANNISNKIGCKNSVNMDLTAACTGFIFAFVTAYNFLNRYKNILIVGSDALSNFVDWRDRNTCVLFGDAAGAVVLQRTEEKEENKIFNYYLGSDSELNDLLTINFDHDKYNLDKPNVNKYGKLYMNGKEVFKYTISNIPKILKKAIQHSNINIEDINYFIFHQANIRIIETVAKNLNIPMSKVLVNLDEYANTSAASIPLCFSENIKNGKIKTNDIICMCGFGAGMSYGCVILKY

Trypanosoma cruzi = experiment: Inhibitory concentration against Trypanosoma cruzi [Tulahuen strain C2C4] in rat skeletal myoblasts upon incubation at 37 degrees C for 4 days in 5% CO2; assay type: functional, organism-based
Leishmania donovani = experiment: Inhibitory concentration against amastigotes of Leishmania donovani strain MHOM/ET/67/L82 upon incubation at 37 degrees C for 72 hours using alamar blue
[3] = target: T1, Beta-ketoacyl-ACP-synthase III (Plasmodium falciparum); experiment: Percent inhibition of recombinant Plasmodium falciparum beta-Ketoacyl-acyl carrier protein synthase III activity (MBP-pfKASIII) expressed in E. coli cells using [1-14C]acetyl-CoA as radioligand upon incubation at 37 degrees C for 15 minutes with compound dissolved in 2% DMSO at 10 uM; NA = no activity
Procedure, shortened: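 MBP-fused pfKASIII from E. coli BL21(DE3) codon+RIL, amylose-purified, 500 ng per reaction. Buffer: 100 mM NaH2PO4 pH 6.6, with 25 µM E. coli ACP prereduced with 1 mM β-mercaptoethanol (37 °C, 30 min), 1 µg E. coli FabD, 65 µM malonyl-CoA and 45 µM [1-14C]acetyl-CoA. 2% DMSO final; 37 °C, 15 min. Read-out: filter disks, TCA-washed, scintillation-counted.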

SMILES	IC50 (Plasmodium falciparum; Plasmodium falciparum) [µM]	IC50 ([1]; Trypanosoma brucei, 72 h) [µM]	inhibition [2] [%]	IC50 (Trypanosoma cruzi; Trypanosoma cruzi, 96 h) [µM]	IC50 (Leishmania donovani) [µM]	inhibition [3]	IC50 (Plasmodium falciparum) [µM]	IC50 [1] [µM]	IC50 (Trypanosoma cruzi) [µM]
C=CCC1(C)C(=O)SC(C)(CCCCCCCCCC)C1=O (stereo not given)	26	157	5	55	–	–	–	–	–
CCCCCCCCCCC1(C)SC(=O)C(CCC)=C1OCc1ccccc1 (stereo not given)	4	> 223	–	13	> 74	No activity	–	–	–
CCCCCCCCCCC1(C)SC(=O)C(CCC)=C1OCCCCCCO[Si](C)(C)C(C)(C)C (stereo not given)	3	149	10	14	7	–	–	–	–
CCCCCCCCCCC1(C)SC(O)=C(Cc2ccccc2)C1=O (stereo not given)	50	132	70	64	–	–	–	–	–
CCCCCCCCCCC1(C)SC(O)=C(C)C1=O (stereo not given)	36	171	30	68	–	–	–	–	–
CCCCCCCCCCCCCCCCC1(C)SC(O)=C(C)C1=O (stereo not given)	25	62	55	28	–	–	–	–	–
CCCCCCCCCCCCCCCCC1(C)SC(O)=C(Cc2ccccc2)C1=O (stereo not given)	7	32	50	14	2	–	–	–	–
CCCCCCCCCCC1(C)SC(O)=C(CCC)C1=O (stereo not given)	10	21	55	56	–	–	–	–	–
CCCCCCCCCCC1(C)SC(O)=C(CCCC)C1=O (stereo not given)	71	8	60	77	–	–	–	–	–
CCCCCCCCCCCCCCCCC1(C)SC(O)=C(CC)C1=O (stereo not given)	19	47	65	43	–	–	–	–	–
CCCCCCCCC1(C)SC(O)=C(CC)C1=O (stereo not given)	54	157	–	165	–	No activity	–	–	–
CCCCCCCCCCC1(C)SC(=O)C(C/C=C(/C)CCC=C(C)C)(CCC)C1=O (stereo not given)	77	> 200	–	> 66	> 66	No activity	–	–	–
CCCC1(C/C=C(/C)CCC=C(C)C)C(=O)SC(C)C1=O (stereo not given)	9	55	90	21	12	–	–	–	–
CC(C)=CCC1(C)SC(O)=C(C)C1=O (stereo in doubt; 1a)	–	–	30	–	56	–	> 95	182	> 142
CCC1=C(O)SC(C)C1=O (stereo not given)	233	357	–	568	–	No activity	–	–	–
CCCCCCCCCCC1(C)OC(O)=C(CC)C1=O (stereo not given)	94	62	–	146	–	–	–	–	–
CCCCCCCCCCC1(C)OC(O)=C(CCCC)C1=O (stereo not given)	> 15	13	60	70	–	–	–	–	–
CCCCCCCCCCC1(C)SC(O)=C(CC)C1=O (stereo not given)	15	97	40	54	–	–	–	–	–
CCCC1=C(O)C(C)(CCCCCCO)SC1=O (stereo not given)	157	64	–	64	88	No activity	–	–	–
CCCCCCC1(C)SC(O)=C(CC)C1=O (stereo not given)	61	71	5	195	–	–	–	–	–
CCCCCCCCCCC1SC(O)=C(C)C1=O (stereo not given)	72	6	30	164	–	–	–	–	–
